MT stabilize HCS = microtubule stabilization, imaging screen; AID 2205; % tubulin-high responders, % at 10 µM; hit rate 0.83% among 200,000; HeLa tubulin immunostaining HCS, 24 h; share of cells brighter than vehicle mean+2SD;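 active means plate Z-score above 3 for both tubulin-high and condensed-nucleus cell shares, with cell loss under 80%, at 10 µM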;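 further: anti alpha tubulin signal scored within the nucleus-defined area of each cell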
Ba/F3 V617F tox = lowers viability of Ba/F3 cells expressing EpoR and JAK2V617F. ATP luminescence. inhibition, % at 5.6 µM. hit rate 1.1% among 220,000. AID 1446;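 active means inhibition above the campaign mean plus 3 SD over all tested compounds, cut at about 24% in these data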;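 further: cytokine-independent growth of Ba/F3 cells driven by EpoR plus mutant JAK2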
bCat nuc transl = alters nuclear translocation of beta-catenin in HeLa cells | nuclear translocation activity, % at 5 µM | immunofluorescence imaging | hit rate 0.3% among 190,000 | AID 1665;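 active means nuclear translocation activity above 50% at 5 µM, with a well cell count of 50 or more; inconclusive means wells under 50 cells across six images, flagged as toxic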;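 further: per-cell ratio of nuclear to cytoplasmic median beta-catenin stain intensity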
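test system = HeLa cells, endogenous beta-catenin | dosing = single 5 µM dose plus 0.02–20 µM confirmation series | times = compound treatment 24 h, 37°C, 5% CO2 | technique = beta-catenin immunofluorescence imaging with DAPI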
BaF3 parental = parental Ba/F3 viability inhibition as JAK2V617F counter-screen; CellTiter-Glo ATP luminescence; inhibition, % at 5.6 µM; hit rate 1.1% among 220,000;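 active means inhibition above a per-campaign cutoff, the mean inhibition of all tested compounds plus 3 SD, cut at about 27% in these data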
KLF5 inh = inhibitors of KLF5 expression. DLD-1 KLF5 promoter-luciferase reporter, luminescence. inhibition, % at 5 µM. hit rate 0.23% among 290,000;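 active means inhibition above a per-plate limit of that plate's mean compound inhibition plus 3 SD, cut at about 60% in these data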;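 further: higher means less KLF5 promoter-driven luciferase light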
IEC-6 tox = IEC-6 cytotoxicity, counter-screen for KLF5 inhibitors | luminescence viability | inhibition, % at 5 µM | hit rate 0.78% among 290,000 | AID 1825
IEC-6 cytotox cf = confirmation of cytotoxic compounds in rat IEC-6 intestinal epithelial cells; shares compounds with IEC-6 tox; IEC-6 rat intestinal epithelial viability, luminescence; hit rate 63% among 1,900; AID 1907; inhibition, % at 5 µM
Hits are given with their value; – = inactive; ? = inconclusive; · = no result shown. Rows were chosen to be rich in hits. Some 2.1% of all compounds tested hit in one or more screens of this group. Unless noted, no stated cut-off is given here; in the data, active means inhibition above about 22%; inactive means the rest.

SMILES	MT stabilize HCS	Ba/F3 V617F tox	bCat nuc transl	BaF3 parental	KLF5 inh	IEC-6 tox	IEC-6 cytotox cf
CCOC(=O)N1CCC(N2C(=O)c3ccc(C(=O)Nc4ccc(OC)c(OC)c4)cc3C2=O)CC1	·	·	·	·	–	–	·
O=c1cnn(Cc2ccc(F)cc2)c2ccccc12	·	·	·	·	–	–	·
CCOc1ccccc1C1CC(=O)Nc2cc3c(cc21)OCCO3 (configuration not stated)	–	80	–	78	–	66	54
O=C(O)c1ccc(COCC(F)(F)C(F)F)o1	–	–	–	–	–	–	·
O=C(Nc1ccc(Oc2ccc(NC(=O)Nc3ccccc3Cl)cc2)cc1)Nc1ccccc1Cl	·	–	–	–	–	–	–
CCN1C(=O)/C(=C/C=C2/Sc3ccc4ccccc4c3N2CCO)SC1=S	–	–	–	–	–	–	·
CCOc1ccc2[nH]c3c(N4CCc5ccccc5C4)ncnc3c2c1	·	–	–	–	–	40	90
CS(=O)(=O)N1CCN(c2ccccc2NC(=O)CSc2ccc(Cl)cc2)CC1	–	–	·	–	–	–	·
CC(=O)c1c(-c2ccccc2)c2cc(Cl)ccc2n(C)c1=O	·	·	·	·	–	22	–
CCc1ccc(/C=N/NC(=O)C(=O)NCCCN2CCOCC2)cc1	–	–	–	–	–	–	·
NNC(=O)/C(=C\c1ccco1)NC(=O)c1ccco1	·	·	·	·	–	70	–
CC#CC(=O)N1CCC(CCc2ccccc2)(C(=O)OCC)CC1	–	–	–	–	–	27	–
O=C(NC12CC3CC(CC(C3)C1)C2)c1ccc([N+](=O)[O-])o1	·	·	·	·	–	66	25
COc1ccc(C(=O)c2ccccc2)cc1	–	–	?	–	–	–	·
COc1ccc(NC2=C(NC(C)=O)C(=O)c3ccccc3C2=O)cc1	·	·	·	·	–	43.5	–
Cc1ccc(C(=O)NCCc2nnc3ccc(SCC(=O)NCc4ccc(F)cc4)nn23)cc1	·	·	·	·	–	–	·
COc1ccc(NC(=O)c2cccnc2)c([N+](=O)[O-])c1	21.7	66.4	–	60.4	–	46.4	30.1
Cc1cc(NS(=O)(=O)c2ccc(NC(=S)NC(=O)c3ccccc3)cc2)no1	–	–	–	–	–	63	23
COc1ccc(NS(=O)(=O)c2cc(Br)cc3c2N(C(C)=O)CC3)cc1	·	·	·	·	–	38	33
COc1cc(C2C3=C(CC(C)(C)CC3=O)OC(N)=C2[N+](=O)[O-])ccc1O (configuration not stated)	–	–	–	–	–	–	·
CCOc1ccccc1C1CC(=O)Nc2cc(C)c(C)cc21 (configuration not stated)	·	·	·	·	–	42	26
Cc1c(NC(=O)c2ccc([N+](=O)[O-])o2)cccc1-c1nc2ncccc2o1	·	·	·	·	–	100	–
Cc1cccc(CS(=O)(=O)c2ncc(Cl)c(C(=O)Nc3nnc(C(C)C)s3)n2)c1	·	·	·	·	–	60	–
Cc1ccc(NC(=O)CCNC(=O)c2ccco2)cc1Cl	·	·	·	·	–	–	·
O=C(CC1(O)C(=O)N(CCc2ccccc2)c2ccccc21)c1ccccn1 (configuration not stated)	–	–	–	–	–	–	·
SMILES	MT stabilize HCS	Ba/F3 V617F tox	bCat nuc transl	BaF3 parental	KLF5 inh	IEC-6 tox	IEC-6 cytotox cf
CS(=O)(=O)c1nc(S(=O)(=O)c2ccc(Cl)cc2)c(N2CCC(O)CC2)s1	·	·	·	·	–	–	·
COc1ccc(C2CC(=O)N(C)c3ccccc3S2)cc1 (configuration not stated)	–	–	–	–	–	23.7	–
Cc1ccc(Nc2nc(-c3ccncc3)cs2)cc1	–	–	–	–	–	27	84
O=C(O)c1cccc(-n2cnnn2)c1	–	–	–	–	–	–	·
COc1ccc(C(=O)NCC(=O)OCC(=O)N2CC(C)CC(C)C2)cc1 (configuration not stated)	–	–	·	–	–	–	·
O=C(c1ccco1)N1CCN(Cc2cccc3ccccc23)CC1	·	·	·	·	–	26.3	–
Cc1c(NC(=O)COC(=O)/C=C/c2ccc(Cl)cc2)c(=O)n(-c2ccccc2)n1C	–	–	–	–	–	–	·
CSc1nc(O)c(/C=C2\C=Nc3ccccc32)[nH]1	–	–	–	–	–	–	·
COc1ccc(-c2oc3cccnc3c2C#CCO)cc1	·	·	·	·	–	29.1	–
O=S(=O)(Nc1ccccc1Cl)c1cc(NC(=S)NCCN2CCOCC2)ccc1Cl	·	·	·	·	–	–	·
NC(=O)CC[C@@H]1NC(=O)[C@@H]2CCCN2C(=O)c2cc([N+](=O)[O-])cc(I)c2NCCC[C@@H](C(N)=O)NC1=O	–	–	·	–	–	–	·
COC(=O)c1ccc2nc(C)cc(Nc3ccc(N(C)C)cc3)c2c1	–	–	–	–	–	–	·
CCOC(=O)c1[nH]c(C)c(C(=O)OCc2ccccc2F)c1C	·	·	·	·	–	51.0	37.9
CCOc1cc(CNCCc2ccc(S(N)(=O)=O)cc2)ccc1OCc1ccc(Cl)cc1	–	–	–	–	–	24	–
Cc1ccc(S(=O)(=O)Nc2ccccc2-c2ccccc2)cc1	36	69	62	71	–	55	51
Nc1ncccc1OCc1ccc(Cl)c(Cl)c1	·	–	–	–	–	–	·
COc1cccc(OCc2cc(C(=O)N3CCN(c4ccccc4OC)CC3)no2)c1	·	·	·	·	–	–	·
COc1ccc(C2=Nn3c([n+](C)c4ccccc43)SC2)cc1	–	100.2	–	77.1	–	29.7	23.5
O=C(Nc1ccc2ccccc2c1)c1cnccn1	–	–	–	–	–	–	·
O=C(COc1ccc([N+](=O)[O-])cc1)NCc1cccnc1	–	–	–	–	–	–	·
COCC1CCN(C(=O)c2cc(COc3cccc4cnccc34)on2)CC1	·	·	·	·	–	–	·
CCOc1ccc2nc(-c3ccccc3)[nH]c2c1	42	71	78	54	–	42	30
CCc1ccc(C2=Nn3c(nnc3-c3cccs3)SC2)cc1	–	–	–	–	–	52	35
CCOC(=O)c1ccc(NC(=O)Nc2ccc(Cl)cn2)cc1	–	–	–	–	–	–	·
CCOC(=O)Cn1c2c(c(=N)c3c1CCC3)CCC2	–	–	–	–	–	–	·
SMILES	MT stabilize HCS	Ba/F3 V617F tox	bCat nuc transl	BaF3 parental	KLF5 inh	IEC-6 tox	IEC-6 cytotox cf
CC1(c2ccccc2)NC(=O)N(CC(=O)Nc2ccccc2C(=O)NC2CC2)C1=O (configuration not stated)	·	·	·	·	–	–	·
Cc1ccc(Nc2nc(-c3sc(C)nc3C)cs2)cc1	·	·	·	·	–	75	52
N=c1c(C(=O)NC2CCCCC2)cc2c(=O)n3ccccc3nc2n1Cc1ccco1	·	·	·	·	–	42	–
Nc1c(C(=O)NC2CC2)c2nc3ccccc3nc2n1-c1ccc2c(c1)OCO2	–	–	–	–	–	–	·
O=C(COc1ccc([N+](=O)[O-])cc1)Nc1ccc(C(=O)NCc2cccnc2)cc1	–	–	·	–	–	30	–
COc1ccc(S(=O)(=O)NNC(=S)NCCc2ccccc2)c(OC)c1	·	·	·	·	–	–	·
COc1cccc(N2C(=NC(=O)COc3ccccc3)SC3CS(=O)(=O)CC32)c1 (configuration not stated)	·	·	·	·	–	–	·
Nc1ccn([C@@H]2O[C@H](CO)[C@@H](O)[C@@H]2O)c(=O)n1	–	73.7	·	79.5	–	89.7	76.2

Bioassay records as filed in PubChem BioAssay.
